Experiments:
stroke animal model = conditions: ref unpublished data on file, Jeil Pharma, Seoul, Korea; cited from earlier work
tMCAO stroke model = tMCAO stroke model using monkeys; cited from earlier work
[1] = rats, 4-week GLP toxicology study; cited from earlier work
[2] = SAD study safety and tolerability assessment; format: in vivo, human; conditions: for Number of Subjects with AEs (%) / Number of Subjects with Drug Related AEs (% total): 6 subjects
Summary of the method: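 Randomised, double-blind, placebo-controlled trial in healthy Korean males (active:placebo 6:2 per group), single iv infusion in normal saline over 0.5 h at 35–600 mg. Dose escalation was decided by the DSMB. Subjects were in-house days 1–2, revisited day 3, and had follow-up 7 days post-dose. Monitoring covered vital signs, 12-lead ECG, haematology, chemistry, urinalysis, physical exams and AEs, with relationship to drug assigned.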

Single ascending dose = format: in vivo, human; conditions: for Tmax: max]
Summary of the method: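 Single 0.5 h iv infusion in saline. Plasma sampled predose to 48 h, stored −70°C; urine collected in intervals to 24 h with volumes. Validated HPLC-MS/MS, deuterated internal standard, positive ESI MRM m/z 344.3→201.2. Plasma range 1–3000 or 10–30,000 ng/mL and urine 5–15,000 or 50–150,000 ng/mL, by dose group. Noncompartmental analysis on actual times; AUCinf = AUClast + Clast/λz; CLR = Ae/AUClast.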

[3] = Major metabolites in samples of the highest dose groups; format: in vivo, human; conditions: 600 mg in SAD and 450 mg in MAD
[4] = system: regulatory T cells (Tregs) in peripheral blood mononuclear cells (PBMCs); conditions: PBMCs incubated for 24 h with high-dose JPI-289; cited from earlier work
[5] = single iv dose, n=40, number of subjects [cases]
[6] = single iv 35 mg over 0.5 h, n=6, mean (SD)
[7] = single iv 75 mg over 0.5 h, n=6, mean (SD)
[8] = single iv 150 mg over 0.5 h, n=6, mean (SD)
[9] = single iv 300 mg over 0.5 h, n=6, mean (SD)
[10] = single iv 600 mg over 0.5 h, n=6, mean (SD)
[11] = single iv, all doses 35-600 mg, Total n=30, mean (SD)

CCOc1cc(CN2CCOCC2)cc2[nH]c(=O)c3c(c12)NCCC3.Cl.Cl.O.O [JPI-289]
time after stroke onset at which treatment showed efficacy (stroke animal model): more than 10 h
decrease in infarction volume (tMCAO stroke model): 53%
no observed adverse event level [1]: 40 mg/kg
intensity of AEs ([2]; SAD): mild in intensity
abnormalities in laboratory tests, physical examinations, vital signs, or electrocardiograms ([2]; SAD and MAD): No clinically significant abnormalities
intensity of AEs ([2]; SAD and MAD studies together): all mild in intensity
maximum tolerated dose ([2]; SAD, decided by DSMB, dizziness as dose-limiting toxicity): 600 mg
tolerability ([2]; SAD, dose range 35–600 mg): well tolerated
serious AEs ([2]; entire course of the study (SAD and MAD)): No serious AEs occurred
Number of Subjects with AEs (%) ([2]; single iv dose 35 mg): 3 (50.0)
Number of Subjects with Drug Related AEs (% total) ([2]; single iv dose 35 mg): 1 (16.7)
Number of Subjects with AEs (%) ([2]; single iv dose 75 mg): 0 (0.0)
Number of Subjects with Drug Related AEs (% total) ([2]; single iv dose 75 mg): 0 (0.0)
Number of Subjects with AEs (%) ([2]; single iv dose 150 mg): 0 (0.0)
Number of Subjects with Drug Related AEs (% total) ([2]; single iv dose 150 mg): 0 (0.0)
Number of Subjects with AEs (%) ([2]; single iv dose 300 mg): 0 (0.0)
Number of Subjects with Drug Related AEs (% total) ([2]; single iv dose 300 mg): 0 (0.0)
Number of Subjects with AEs (%) ([2]; single iv dose 600 mg): 3 (50.0)
Number of Subjects with Drug Related AEs (% total) ([2]; single iv dose 600 mg): 3 (50.0)
Abdominal discomfort, Drug-Related [2, 5]: 0 [0]
Abdominal discomfort, Not Related [2, 5]: 0 [0]
Abdominal discomfort, Total [2, 5]: 0 [0]
Bilirubin total increased, Drug-Related [2, 5]: 1 [1]
Bilirubin total increased, Not Related [2, 5]: 0 [0]
Bilirubin total increased, Total [2, 5]: 1 [1]
Diarrhea, Drug-Related [2, 5]: 0 [0]
Diarrhea, Not Related [2, 5]: 1 [1]
Diarrhea, Total [2, 5]: 1 [1]
Dizziness, Drug-Related [2, 5]: 3 [4]
Dizziness, Not Related [2, 5]: 0 [0]
Dizziness, Total [2, 5]: 3 [4]
Fever, Drug-Related [2, 5]: 0 [0]
Fever, Not Related [2, 5]: 0 [0]
Fever, Total [2, 5]: 0 [0]
Headache, Drug-Related [2, 5]: 0 [0]
Headache, Not Related [2, 5]: 0 [0]
Headache, Total [2, 5]: 0 [0]
Heart rate increased, Drug-Related [2, 5]: 0 [0]
Heart rate increased, Not Related [2, 5]: 1 [1]
Heart rate increased, Total [2, 5]: 1 [1]
Sinus tachycardia, Drug-Related [2, 5]: 0 [0]
Sinus tachycardia, Not Related [2, 5]: 0 [0]
Sinus tachycardia, Total [2, 5]: 0 [0]
Stomatitis, Drug-Related [2, 5]: 0 [0]
Stomatitis, Not Related [2, 5]: 0 [0]
Stomatitis, Total [2, 5]: 0 [0]
Urticaria, Drug-Related [2, 5]: 0 [0]
Urticaria, Not Related [2, 5]: 0 [0]
Urticaria, Total [2, 5]: 0 [0]
AUCinf (Single ascending dose; [6]): 665.50 (149.62) ng·h/mL
AUCinf/dose (Single ascending dose; [6]): 19.01 (4.28) ng·h/mL/mg
AUClast (Single ascending dose; [6]): 658.82 (148.39) ng·h/mL
Ae (amount of unchanged drug in urine) (Single ascending dose; [6]): 0.56 (0.22) mg
CL (Single ascending dose; [6]): 54.88 (12.54) L/h
CLR (renal clearance) (Single ascending dose; [6]): 0.84 (0.28) L/h
Cmax (Single ascending dose; [6]): 422.72 (102.10) ng/mL
Cmax/dose (Single ascending dose; [6]): 12.08 (2.92) ng/mL/mg
Vd,ss (Single ascending dose; [6]): 101.33 (26.74) L
Vz (Single ascending dose; [6]): 160.73 (42.91) L
t1/2z (Single ascending dose; [6]): 2.18 (1.01) h
Tmax (Single ascending dose; single iv 35 mg over 0.5 h, n=6, median [min): 0.47 [0.33, 0.50] h
AUCinf (Single ascending dose; [7]): 1947.57 (366.92) ng·h/mL
AUCinf/dose (Single ascending dose; [7]): 25.97 (4.89) ng·h/mL/mg
AUClast (Single ascending dose; [7]): 1940.45 (367.40) ng·h/mL
Ae (amount of unchanged drug in urine) (Single ascending dose; [7]): 1.74 (0.71) mg
CL (Single ascending dose; [7]): 39.77 (8.07) L/h
CLR (renal clearance) (Single ascending dose; [7]): 0.88 (0.26) L/h
Cmax (Single ascending dose; [7]): 1197.77 (173.37) ng/mL
Cmax/dose (Single ascending dose; [7]): 15.97 (2.31) ng/mL/mg
Vd,ss (Single ascending dose; [7]): 91.18 (17.49) L
Vz (Single ascending dose; [7]): 183.32 (61.92) L
t1/2z (Single ascending dose; [7]): 3.21 (0.81) h
Tmax (Single ascending dose; single iv 75 mg over 0.5 h, n=6, median [min): 0.48 [0.33, 0.52] h
AUCinf (Single ascending dose; [8]): 6057.90 (1533.04) ng·h/mL
AUCinf/dose (Single ascending dose; [8]): 40.39 (10.22) ng·h/mL/mg
AUClast (Single ascending dose; [8]): 6029.78 (1520.32) ng·h/mL
Ae (amount of unchanged drug in urine) (Single ascending dose; [8]): 5.31 (1.49) mg
CL (Single ascending dose; [8]): 26.41 (8.03) L/h
CLR (renal clearance) (Single ascending dose; [8]): 0.89 (0.21) L/h
Cmax (Single ascending dose; [8]): 2481.05 (502.31) ng/mL
Cmax/dose (Single ascending dose; [8]): 16.54 (3.35) ng/mL/mg
Vd,ss (Single ascending dose; [8]): 85.17 (15.31) L
Vz (Single ascending dose; [8]): 118.12 (34.25) L
t1/2z (Single ascending dose; [8]): 3.12 (0.40) h
Tmax (Single ascending dose; single iv 150 mg over 0.5 h, n=6, median [min): 0.48 [0.43, 0.50] h
AUCinf (Single ascending dose; [9]): 10,061.82 (3690.15) ng·h/mL
AUCinf/dose (Single ascending dose; [9]): 33.54 (12.30) ng·h/mL/mg
AUClast (Single ascending dose; [9]): 9786.58 (3534.51) ng·h/mL
Ae (amount of unchanged drug in urine) (Single ascending dose; [9]): 8.37 (3.65) mg
CL (Single ascending dose; [9]): 34.28 (15.06) L/h
CLR (renal clearance) (Single ascending dose; [9]): 0.91 (0.45) L/h
Cmax (Single ascending dose; [9]): 4842.02 (1202.57) ng/mL
Cmax/dose (Single ascending dose; [9]): 16.14 (4.01) ng/mL/mg
Vd,ss (Single ascending dose; [9]): 92.52 (15.20) L
Vz (Single ascending dose; [9]): 124.50 (30.65) L
t1/2z (Single ascending dose; [9]): 2.73 (0.76) h
Tmax (Single ascending dose; single iv 300 mg over 0.5 h, n=6, median [min): 0.48 [0.17, 0.50] h
AUCinf (Single ascending dose; [10]): 32,228.35 (11,796.05) ng·h/mL
AUCinf/dose (Single ascending dose; [10]): 53.71 (19.66) ng·h/mL/mg
AUClast (Single ascending dose; [10]): 32,066.88 (11,725.80) ng·h/mL
Ae (amount of unchanged drug in urine) (Single ascending dose; [10]): 25.32 (6.50) mg
CL (Single ascending dose; [10]): 21.34 (9.69) L/h
CLR (renal clearance) (Single ascending dose; [10]): 0.84 (0.20) L/h
Cmax (Single ascending dose; [10]): 10,381.25 (2097.17) ng/mL
Cmax/dose (Single ascending dose; [10]): 17.30 (3.50) ng/mL/mg
Vd,ss (Single ascending dose; [10]): 73.01 (13.20) L
Vz (Single ascending dose; [10]): 81.46 (16.60) L
t1/2z (Single ascending dose; [10]): 2.88 (0.72) h
Tmax (Single ascending dose; single iv 600 mg over 0.5 h, n=6, median [min): 0.50 [0.48, 0.52] h
AUCinf (Single ascending dose; [11]): 10,192.23 (12,791.37) ng·h/mL
AUCinf/dose (Single ascending dose; [11]): 34.52 (16.32) ng·h/mL/mg
AUClast (Single ascending dose; [11]): 10,096.50 (12,719.54) ng·h/mL
Ae (amount of unchanged drug in urine) (Single ascending dose; [11]): 8.26 (9.65) mg
CL (Single ascending dose; [11]): 35.33 (15.66) L/h
CLR (renal clearance) (Single ascending dose; [11]): 0.87 (0.27) L/h
Cmax (Single ascending dose; [11]): 3864.96 (3789.52) ng/mL
Cmax/dose (Single ascending dose; [11]): 15.61 (3.55) ng/mL/mg
Vd,ss (Single ascending dose; [11]): 88.64 (19.42) L
Vz (Single ascending dose; [11]): 133.63 (51.80) L
t1/2z (Single ascending dose; [11]): 2.83 (0.80) h
Tmax (Single ascending dose; single iv, all doses 35-600 mg, Total n=30, median [min): 0.48 [0.17, 0.52] h
number of metabolites detected [3]: Twenty-two
proportions of regulatory T cells (Tregs) [4]: can be increased

Reference: publication PMC7415440 (Drug Design, Development and Therapy, 2020)
